# Only some compounds are listed: those with a hit (about 2.3% of all), similar ones and a draw of the others.
# TRPC6 activator = activates the mouse TRPC6 cation channel. 0.13% of 310,000 active. Q61143. AID 2550. HEK293-TRPC6 membrane potential dye fluorescence; active compounds read high. B-score at 10 µM;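 active = B-score of the integrated fluorescence ratio above library mean plus 3 SD, and starting fluorescence ratio within library mean plus 5 SD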;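 note: higher score means more depolarization so channel activation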
# TRPC4 act = opens the mouse TRPC4 cation channel. Q9QUQ5. HEK293 TRPC4beta/mu-opioid, Fluo4 calcium fluorescence; active compounds read high. B-score at 10 µM. 0.49% of 310,000 active. AID 2237;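 active = B-score above 5 SD of library B-scores, and initial fluorescence ratio not above library mean plus 5 SD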;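 note: positive B-score marks a calcium rise read as TRPC4 activation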
# Target sequence (Q9QUQ5 whole entry, looked up): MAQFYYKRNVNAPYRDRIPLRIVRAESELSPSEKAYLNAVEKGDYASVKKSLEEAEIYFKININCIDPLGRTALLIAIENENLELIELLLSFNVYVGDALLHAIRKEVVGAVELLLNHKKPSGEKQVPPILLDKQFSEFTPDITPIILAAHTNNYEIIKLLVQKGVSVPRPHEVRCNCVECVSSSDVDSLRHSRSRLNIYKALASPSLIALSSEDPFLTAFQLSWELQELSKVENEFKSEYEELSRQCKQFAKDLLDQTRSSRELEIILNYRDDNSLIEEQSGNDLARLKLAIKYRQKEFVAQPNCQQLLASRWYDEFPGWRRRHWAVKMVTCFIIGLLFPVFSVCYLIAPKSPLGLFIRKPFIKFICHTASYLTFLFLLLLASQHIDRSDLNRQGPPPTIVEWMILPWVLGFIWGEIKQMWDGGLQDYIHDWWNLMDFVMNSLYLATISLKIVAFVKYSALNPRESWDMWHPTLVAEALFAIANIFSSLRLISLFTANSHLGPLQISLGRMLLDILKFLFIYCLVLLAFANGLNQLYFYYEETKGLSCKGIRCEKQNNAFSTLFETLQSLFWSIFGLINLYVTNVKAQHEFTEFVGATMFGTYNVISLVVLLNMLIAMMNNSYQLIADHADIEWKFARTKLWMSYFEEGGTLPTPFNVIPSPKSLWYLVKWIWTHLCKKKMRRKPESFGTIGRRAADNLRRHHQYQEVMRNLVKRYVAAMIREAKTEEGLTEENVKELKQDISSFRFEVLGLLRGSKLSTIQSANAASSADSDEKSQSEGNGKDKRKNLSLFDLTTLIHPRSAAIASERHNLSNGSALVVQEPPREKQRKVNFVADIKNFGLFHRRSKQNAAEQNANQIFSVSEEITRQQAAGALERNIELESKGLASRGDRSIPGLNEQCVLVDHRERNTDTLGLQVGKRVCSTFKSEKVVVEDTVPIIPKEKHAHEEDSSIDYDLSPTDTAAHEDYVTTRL
#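 system = HEK293 cells stably co-expressing mouse TRPC4beta and mu-opioid receptor | schedule = Fluo4 dye loading 45 min at room temperature, 110 s recording | measure = B-scored integrated calcium fluorescence ratio | signal = Fluo4 calcium-sensitive dye fluorescence, kinetic, 1 Hz baseline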
# TRPC4 PAM = allosterically enhances the mouse TRPC4 cation channel; HEK293 TRPC4beta/mu-opioid, DAMGO EC20, Fluo-4 Ca2+ flux; active compounds read high; B-score at 10 µM; 0.42% of 310,000 active;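 active = B-score of calcium response area above 5 SD of library B-scores, with initial fluorescence ratio within 5 SD of library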;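 note: B-score of integrated fluorescence ratio over time as area under calcium response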
# TRPC4 block = TRPC4 (mouse) channel inhibition. HEK293 TRPC4beta/mu-opioid, DAMGO-evoked Fluo4 calcium flux; active compounds read low. B-score at 10 µM. 0.39% of 300,000 active;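 active = B-score over 3 SD under the library average, no early fluorescence shift, positive overall ratio signal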
#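 Assay system: HEK293 cells with stable TRPC4beta plus mu-opioid receptor expression. Dosing: single dose. Measured by: Fluo4 Ca2+ flux fluorescence. Also added: DAMGO in two steps, submaximal then maximal. Read-out: B score from integrated Fluo4 fluorescence ratio.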
# TRPC6 inhibitor = inhibitors of mouse TRPC6 channel; 1.1% of 310,000 active; B-score at 10 µM; Q61143; HEK293-TRPC6, membrane potential dye, ACh-evoked depolarization; active compounds read low;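 active = B-score under library mean minus 3 SD, initial fluorescence not abnormally high, positive integrated signal ratio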;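 note: B-score derived from integrated fluorescence ratio over the kinetic read; more negative B-score means stronger inhibition of depolarization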
# TRPC4 sel inh 2 = second selectivity test of TRPC6 inhibitors: effect on mouse TRPC4. HEK293 TRPC4/MOR, membrane potential dye fluorescence; channel activated by saturating DAMGO dose. shares compounds with TRPC6 inhibitor. inhibition, % at 10 µM. AID 2776. 42% of 920 active;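 active = compounds whose fluorescence signal differed from control wells by over 3 SD, either direction, in both duplicate plates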
# TRPC4 spec = tests whether TRPC6 inhibitors also affect mouse TRPC4 | activity change, negative = inhibition, % at 10 µM | 61% of 920 active | HEK293 TRPC4/mu-opioid, membrane potential fluorescence | AID 2777 | shares compounds with TRPC6 inhibitor;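 active = rise or fall in signal beyond 3 SD of buffer-only wells in both replicate plates, either sign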;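 note: integrated kinetic ratio of fluorescence range over baseline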
# HEK293 MPD ctr 2-1 = parental HEK293 nonspecific activity of TRPC6 inhibitors, second screen | shares compounds with TRPC6 inhibitor | parental HEK293 membrane potential dye fluorescence; maximal acetylcholine challenge after compound addition | signal change vs control, % at 10 µM | 31% of 920 active | AID 2779;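 active = membrane potential signal moving either way by over 3 SD of the maximum-effect control, in both duplicate plates, meaning non-specific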
# HEK293 MPD ctr-1 = parental HEK293 nonspecific activity of TRPC6 inhibitors; shares compounds with TRPC6 inhibitor; membrane potential signal change, % at 10 µM; AID 2780; 60% of 920 active; parental HEK293 membrane potential dye fluorescence;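 active = membrane potential signal shifting up or down by more than 3 SD of buffer-only wells, on both duplicate plates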
# HEK293 MPD ctr-2 = checks TRPC6 modulator effects in parental HEK293 cells. membrane potential dye fluorescence. 51% of 2,400 active. shares compounds with TRPC6 inhibitor. membrane potential signal change, % at 10 µM;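 active = membrane potential signal moves up or down beyond 5 SD from buffer-only wells, on both duplicate plates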
# HEK293 MPD ctr 2-2 = second check of TRPC6 modulator effects in parental HEK293 cells | inhibition, % at 10 µM | membrane potential dye fluorescence; after compound, maximal acetylcholine stimulation | shares compounds with TRPC6 inhibitor | 14% of 2,400 active;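 active = membrane potential signal drops by more than 5 SD from the mean control signal, in both duplicate plates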;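 note: plate controls were acetylcholine ECmax control wells for no effect and buffer only wells for full effect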
# TRPC4 ctr mod = mouse TRPC4 off-target activity of TRPC6 modulators. AID 488927. shares compounds with TRPC6 inhibitor. HEK293 TRPC4/mu-opioid, membrane potential fluorescence. 69% of 2,400 active. percent change from control (negative = decrease, positive = increase), % at 10 µM;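 active = membrane potential signal moved up or down beyond 5 SD of buffer control wells, in both duplicate plates, actives on both sides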;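 note: plate controls were assay buffer wells for no effect and DAMGO maximal-effect wells for full effect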
# TRPC4 ctr inh 2 = mouse TRPC4 off-target activity of TRPC6 modulators, second screen | shares compounds with TRPC6 inhibitor | HEK293 TRPC4/mu-opioid, membrane potential dye fluorescence; stimulated with maximal-effect DAMGO | inhibition, % at 10 µM | 55% of 2,400 active | AID 488928;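 active = drop in membrane potential signal beyond 5 SD of the control wells in both duplicate plates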;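 note: TRPC4 counter screen for TRPC6 hits run under conditions tuned for TRPC6 not TRPC4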
# TRPC6 block conf = confirmation of mouse TRPC6 inhibitors; shares compounds with TRPC6 inhibitor; 43% of 3,300 active; inhibition, % at 10 µM; HEK293-TRPC6, membrane potential dye, ACh-evoked depolarization;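 active = fluorescence ratio falls more than 5 SD below the full-stimulation control mean, in both duplicate runs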;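 note: integrated fluorescence ratio of peak minus minimum over baseline after agonist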
# TRPC6 act confirm = mouse TRPC6 activator confirmation. shares compounds with TRPC6 inhibitor. HEK293-TRPC6 membrane potential dye fluorescence, FDSS. activation, % at 10 µM. 11% of 2,800 active. AID 488961;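 active = ratio signal rise beyond 5 SD above unstimulated control wells' mean, seen in both duplicate runs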;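 note: plate controls were buffer EC0 wells for no effect and acetylcholine ECmax response for full effect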
# An asterisk follows results filed as active; i = inactive; nt = no result shown.
SMILES,TRPC6 activator,TRPC4 act,TRPC4 PAM,TRPC4 block,TRPC6 inhibitor,HEK293 MPD ctr-2,HEK293 MPD ctr 2-2,TRPC4 ctr mod,TRPC4 ctr inh 2,TRPC6 block conf,TRPC6 act confirm,others
COc1ccccc1CCNC(=O)c1ccc(Br)s1,i,i,i,i,i,nt,nt,nt,nt,nt,nt,
c1ccc(CNc2nc(-c3cccnc3)nc3ccccc23)cc1,i,i,i,i,i,nt,nt,nt,nt,nt,nt,
CCOC(=O)C1CCCN(C(=O)c2cnn3c(C(F)F)cc(-c4ccc(C)cc4)nc23)C1 (stereo not drawn),i,i,i,i,-6.2*,156%*,i,37%*,i,i,nt,
COc1cc(NC(=O)c2onc(C)c2Cl)cc(OC)c1OC,i,i,i,i,i,nt,nt,nt,nt,nt,nt,
COC(=O)c1ccc(NC(=O)N(c2ccccc2)c2ccccc2)cc1,i,i,i,i,i,nt,nt,nt,nt,nt,nt,
FC(F)(F)c1ccc2c(c1)n(Cc1ccccc1)c1[n+]2CCCCC1,i,i,i,i,-5.1*,i,i,i,i,i,i,
O=C(CCCN1CCC(c2ccccc2)C1)c1ccc2c(c1)OCCO2 (stereo not drawn),i,i,i,i,-6.5*,112%*,i,i,77%*,68%*,nt,
CN(C)c1cc(NC(=O)CNC(C)(C)C)c2ccccc2n1,i,i,i,i,-9.2*,-192%*,i,-36%*,50%*,i,i,
CC(C)C(NC(=O)/C=C/c1ccc(F)cc1)C(C)C,i,i,i,i,-6.9*,nt,nt,nt,nt,i,i,TRPC4 sel inh 2=i;TRPC4 spec=i;HEK293 MPD ctr 2-1=i;HEK293 MPD ctr-1=i
CCCc1c(O)nc(SCC(=O)N2CCCCC2)[nH]c1=O,i,i,i,i,i,nt,nt,nt,nt,nt,nt,
Cc1ccc(Cl)cc1N1CCN(S(=O)(=O)c2ccc3c(c2)NC(=O)C(C)C(=O)N3)CC1 (stereo not drawn),i,i,i,i,i,nt,nt,nt,nt,nt,nt,
CCc1noc(C)c1C(=O)Nc1ccc(-c2nnc3n2CCCCC3)cc1,i,i,i,i,-5*,i,i,i,i,i,i,
O=C(COCC(=O)Nc1cccc(C(F)(F)F)c1)Nc1cccc(C(F)(F)F)c1,i,i,i,i,i,nt,nt,nt,nt,nt,nt,
COc1cccc(-c2nnn(CC(=O)N3CCC(C)CC3)n2)c1,i,i,i,i,i,nt,nt,nt,nt,nt,nt,
COc1cc2c(cc1O)CC[n+]1cc3c(OC)c(OC)ccc3cc1-2,i,i,i,i,-7.4*,nt,nt,nt,nt,i,i,TRPC4 sel inh 2=i;TRPC4 spec=-9.5%*;HEK293 MPD ctr 2-1=-66%*;HEK293 MPD ctr-1=i
CN(C)CC/C=C1/c2ccccc2Sc2c(O)cc(Cl)cc21,i,i,i,i,i,nt,nt,nt,nt,nt,nt,
Cc1cc(C)n(-c2nnc3c4ccccc4n(C)c3n2)n1,i,i,i,i,i,nt,nt,nt,nt,nt,nt,
COc1ccc(S(=O)(=O)N2CCC3(CC2)CC(=O)c2ccccc2O3)cc1C,i,i,i,i,i,nt,nt,nt,nt,nt,nt,
O=C(O)CN1C(=O)C2C3C=CC(C3)C2C1=O (stereo not drawn),i,i,i,i,i,nt,nt,nt,nt,nt,nt,
CCOC(=O)c1cnc2c(OC)cccc2c1NCc1cccnc1,i,i,i,i,-7.5*,nt,nt,nt,nt,83%*,i,TRPC4 sel inh 2=i;TRPC4 spec=i;HEK293 MPD ctr 2-1=-15%*;HEK293 MPD ctr-1=i
COCc1cc(=O)[nH]c(-c2ccccc2OC(F)(F)F)n1,i,i,i,i,i,nt,nt,nt,nt,nt,nt,
COc1ccc(C)c2sc(N(CCCN(C)C)C(=O)c3ccc4c(c3)OCCO4)nc12,i,i,i,i,-6.9*,nt,nt,nt,nt,52%*,i,TRPC4 sel inh 2=47%*;TRPC4 spec=i;HEK293 MPD ctr 2-1=i;HEK293 MPD ctr-1=i
COC(=O)C1=C(N)OC2=C(C(=O)CC(C)(C)C2)C1c1cc2c(cc1Cl)OCO2 (stereo not drawn),i,i,i,i,-9.3*,nt,nt,nt,nt,i,i,TRPC4 sel inh 2=34%*;TRPC4 spec=i;HEK293 MPD ctr 2-1=i;HEK293 MPD ctr-1=i
Cc1ccc(OCC(=O)NCCC2=CCCCC2)cc1,i,i,i,i,-5*,i,i,i,i,i,i,
COc1ccccc1CNC(=O)CCS(=O)(=O)c1ccc2c(c1)CC(C)N2C(=O)C1CC1 (stereo not drawn),i,i,i,i,i,nt,nt,nt,nt,nt,nt,
SMILES,TRPC6 activator,TRPC4 act,TRPC4 PAM,TRPC4 block,TRPC6 inhibitor,HEK293 MPD ctr-2,HEK293 MPD ctr 2-2,TRPC4 ctr mod,TRPC4 ctr inh 2,TRPC6 block conf,TRPC6 act confirm,others
CN1Cc2sc(NC(=S)NC(=O)c3ccccc3)c(C#N)c2CC1(C)C,21*,i,i,i,-5.2*,168%*,i,24%*,i,i,40%*,
CN(C)S(=O)(=O)c1cccc(C(=O)NCC(=O)NC2CCN(Cc3ccccc3)CC2)c1,i,i,i,i,i,nt,nt,nt,nt,nt,nt,
Cc1ccc(SCc2cc(=O)n3ccsc3n2)c(C)c1,i,i,i,i,i,nt,nt,nt,nt,nt,nt,
NS(=O)(=O)c1cc(C(=O)NC2CCSc3ccccc32)ccc1Cl (stereo not drawn),13*,i,i,i,i,122%*,i,32%*,i,i,70%*,
COc1cccc(C2c3c(C)nn(-c4ccc([N+](=O)[O-])cc4)c3N=C3C(=O)Nc4ccccc4N32)c1 (stereo not drawn),i,i,i,i,-5.7*,i,i,i,54%*,i,i,
CC1CCN(CC(C)CNC(=O)c2cc(-c3ccccn3)nc3ccccc23)CC1 (stereo not drawn),i,i,i,i,-8.6*,nt,nt,nt,nt,i,i,TRPC4 sel inh 2=70%*;TRPC4 spec=i;HEK293 MPD ctr 2-1=208%*;HEK293 MPD ctr-1=i
CCOC(=O)c1c[nH]c2c3c(ccc2c1=O)CCCC3,i,i,i,i,i,nt,nt,nt,nt,nt,nt,

# Screens deposited in PubChem BioAssay by Johns Hopkins Ion Channel Center.
